Assays:
[1] = target: Inosine-5'-monophosphate dehydrogenase 2 (Homo sapiens, UniProt P12268); experiment: Inhibition of human IMPDH 2
Toxoplasma gondii [2] = experiment: Antiparasitic activity against Toxoplasma gondii expressing Cryptosporidium parvum IMPDH and co-expressing yellow fluorescent protein infected to human TERT immobilized human foreskin fibroblasts assessed as parasite growth inhibition for 6 to 7 days by fluorescence based assay; type: functional, organism-based
Summary of the method: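 Parasite lines carrying yellow fluorescent protein were grown on hTERT-immortalized human foreskin fibroblasts. One line depends on C. parvum IMPDH (Toxo/CpIMPDH). The other is wild-type strain RH, which has its own eukaryotic IMPDH. Fluorescence (Ex 485, Em 530) was read daily for 6-7 days. Growth inhibition was taken on a day within exponential growth.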

Toxoplasma gondii [3] = experiment: Toxicity against wild type Toxoplasma gondii expressing yellow fluorescent protein infected in human TERT immobilized human foreskin fibroblasts assessed as parasite growth inhibition for 6 to 7 days by fluorescence based assay; type: organism-based
Summary of the method: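 Parasite lines carrying yellow fluorescent protein were grown on hTERT-immortalized human foreskin fibroblasts. One line depends on C. parvum IMPDH (Toxo/CpIMPDH). The other is wild-type strain RH, which has its own eukaryotic IMPDH. Growth inhibition was taken on a day within exponential growth.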

[4] = target: T1, Inosine-5'-monophosphate dehydrogenase (Cryptosporidium parvum, UniProt Q8T6T2); experiment: Inhibition of Cryptosporidium parvum recombinant IMPDH expressed in Escherichia coli assessed as production of NADH in presence of 0.05% fatty acid free BSA incubated for 5 mins by fluorescence based assay
T1 sequence (Q8T6T2 whole entry): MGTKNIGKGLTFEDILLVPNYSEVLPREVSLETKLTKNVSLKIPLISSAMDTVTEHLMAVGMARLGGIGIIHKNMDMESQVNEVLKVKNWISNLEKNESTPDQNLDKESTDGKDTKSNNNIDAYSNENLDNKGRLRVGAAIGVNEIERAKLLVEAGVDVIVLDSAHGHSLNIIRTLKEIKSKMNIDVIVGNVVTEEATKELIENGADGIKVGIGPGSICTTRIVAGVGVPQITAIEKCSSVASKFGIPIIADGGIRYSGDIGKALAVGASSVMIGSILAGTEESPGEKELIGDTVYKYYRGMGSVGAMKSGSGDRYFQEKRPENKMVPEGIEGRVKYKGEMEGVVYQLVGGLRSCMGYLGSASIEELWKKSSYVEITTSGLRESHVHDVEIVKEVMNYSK
Summary of the method: (§1)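 Recombinant CpIMPDH purified from E. coli, 10 nM, preincubated with inhibitor 5 min at room temperature before substrates added. NADH formation followed by fluorescence. Line 3 also includes 0.05% fatty-acid-free BSA.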

[5] = target: T1, Inosine-5'-monophosphate dehydrogenase; experiment: Inhibition of Cryptosporidium parvum recombinant IMPDH expressed in Escherichia coli assessed as production of NADH incubated for 5 mins by fluorescence based assay; summary of the method: as §1
Toxoplasma gondii [6] = experiment: Selectivity ratio of EC50 of wild type Toxoplasma gondii to EC50 of Toxoplasma gondii expressing Cryptosporidium parvum IMPDH
Summary of the method: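 Selectivity is the EC50 against wild-type RH T. gondii divided by the EC50 against the CpIMPDH-dependent strain. Both were measured by daily YFP fluorescence of parasites on hTERT human foreskin fibroblasts over 6-7 days, with inhibition taken in exponential growth.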

Plasma = experiment: Half life in mouse plasma; type: ADME, cell-free
Liver = experiment: Half life in mouse liver microsomes; type: ADME, Microsome

SMILES | IC50 [1] [µM] | EC50 (Toxoplasma gondii [2]) [nM] | EC50 (Toxoplasma gondii [3]) [µM] | IC50 [4] [nM] | IC50 [5] [nM] | Ratio EC50 (Toxoplasma gondii [6]) | t1/2 (Plasma) [min] | t1/2 (Liver) [min]
C=C(C)c1cccc(C(C)(C)NC(=O)Nc2ccc3ncccc3c2)c1 | ≥ 5 | 20 | 7.6 | 4 | 1.8 |  |  | 
C=C(C)c1cccc(C(C)(C)NC(=O)Nc2ccc(C(C)(C)C)cc2)c1 | ≥ 5 | 7200 | 20 |  | > 5000 | 3 |  | 
C=C(C)c1cccc(C(C)(C)NC(=O)Nc2cccc3ccccc23)c1 | ≥ 5 |  |  |  | > 5000 |  |  | 
C=C(C)c1cccc(C(C)(C)NC(=O)Nc2ccc(Cl)c(C(=O)NC)c2)c1 | ≥ 5 | 180 | 19 | 14 | 7 | 100 |  | 
C=C(C)c1cccc(C(C)(C)NC(=O)Nc2ccc(Cl)c(C(F)(F)F)c2)c1 | ≥ 5 |  |  | 20 | 4 |  |  | 
CC(=O)c1cccc(C(C)(C)NC(=O)Cc2ccc(Cl)cc2)c1 |  |  |  |  | > 5000 |  |  | 
C=C(C)c1cccc(C(C)(C)NC(=O)Nc2ccccc2Cl)c1 | ≥ 5 |  |  |  | > 5000 |  |  | 
C/C(=N\O)c1cccc(C(C)(C)NC(=O)Nc2ccc(Cl)c(C(N)=O)c2)c1 |  | 1900 | > 25 | 6 |  | >12 | > 120 | 190
C/C(=N\O)c1cccc(C(C)(C)NC(=O)Nc2ccc(Cl)c(C(F)(F)F)c2)c1 |  | 10 |  | 4 | 1 |  |  | 88
C/C(=N\OCCN)c1cccc(C(C)(C)NC(=O)Nc2ccc(Cl)c([N+](=O)[O-])c2)c1 |  | 510 | 10.1 | 24 | 20 | 20 |  | 121
C=C(C)c1cccc(C(C)(C)NC(=O)N(C)c2ccc(Cl)cc2)c1 |  |  |  | 5000 | 900 |  |  | 
CC(=O)c1cccc(C(C)(C)NC(=O)Oc2ccc(Cl)cc2)c1 |  |  |  |  | > 5000 |  |  | 
CC(C)(NC(=O)Nc1ccc(Cl)cc1)c1ccc(-c2ccccc2)cc1 |  |  |  |  | > 5000 |  |  | 
CC(=O)c1cccc(C(C)(C)NC(=O)Nc2ccc(Cl)cc2)c1 |  |  |  | 64 | 39 |  |  | 
CC(=O)c1cccc(C(C)(C)OC(=O)Nc2ccc(Cl)cc2)c1 |  |  |  | 120 | 90 |  |  | 
CC(=O)c1cccc(C(C)(C)NC(=O)Nc2ccc(Cl)c(C(N)=O)c2)c1 |  | 380 | > 25 | 52 | 54 | >66 | > 120 | > 700
C=C(C)c1cccc(C(C)(C)NC(=O)Nc2ccc(Cl)c(OC)c2)c1 | ≥ 5 | 18 | 2.3 | 5 | 1.3 | 127 |  | 
C=C(C)c1cccc(C(C)(C)NC(=O)Nc2cnc3ccccc3c2)c1 | ≥ 5 | 1100 | 2 | 308 | 70 | 2.3 |  | 
C=C(C)c1cccc(C(C)(C)NC(=O)Nc2ccc(OC)cc2)c1 | ≥ 5 |  |  | 21 | 9 |  |  | 
C/C(=N\O)c1cccc(C(C)(C)NC(=O)Nc2ccc3ccccc3c2)c1 |  | 80 | 5 | 2.3 | 1 | 63 |  | 
CC(=O)c1cccc(C(C)NC(=O)Nc2ccc(Cl)cc2)c1 (stereo not given) |  | 2300 | 8 | 110 | 70 |  |  | 
C=C(C)c1cccc(C(C)(C)NC(=O)Nc2ccc3ccccc3c2)c1 | ≥ 5 | 200 | > 25 | 40 | 2.1 | >120 |  | 
CC(C)(NC(=O)Nc1ccc2[nH]c(=O)[nH]c2c1)c1ccccc1 |  |  |  |  | > 5000 |  |  | 

SMILES | IC50 [1] [µM] | EC50 (Toxoplasma gondii [2]) [nM] | EC50 (Toxoplasma gondii [3]) [µM] | IC50 [4] [nM] | IC50 [5] [nM] | Ratio EC50 (Toxoplasma gondii [6]) | t1/2 (Plasma) [min] | t1/2 (Liver) [min]
C=C(C)c1cccc(C(C)(C)NC(=O)Nc2ccc(Cl)c(Cl)c2)c1 | ≥ 5 | 220 | 4 | 50 | 6 | 20 |  | 
CC(=O)c1cccc(C(C)(C)NC(=O)Nc2ccc(Cl)c(C(F)(F)F)c2)c1 |  | 200 | 3.2 | 20 | 9 | 16 |  | 
C=C(C)c1cccc(C(C)(C)NC(=O)Nc2ccccc2)c1 | ≥ 5 | 770 | 6 | 410 | 250 | 8 |  | 
C=C(C)c1cccc(C(C)(C)NC(=O)Nc2ccc3[nH]c(=O)[nH]c3c2)c1 | > 5 |  |  |  | 340 |  |  | 
C/C(=N\O)c1cccc(C(C)(C)NC(=O)Nc2ccc(Cl)c([N+](=O)[O-])c2)c1 |  | 6 |  | 2 | 0.66 |  |  | 11
CO/N=C(\C)c1cccc(C(C)(C)NC(=O)Nc2ccc(Cl)c(C(F)(F)F)c2)c1 |  | 16 | 1.4 | 18 | 5 | 86 |  | 33
CC(C)(NC(=O)Nc1ccc(Cl)c(C(N)=O)c1)c1cccc(-c2ccccc2)c1 |  | 210 | 6 | 14 | 4 |  |  | 
CC(C)c1cccc(C(C)(C)NC(=O)Nc2ccc3ccccc3c2)c1 |  |  |  |  | > 5000 |  |  | 
C=C(C)c1cccc(C(C)(C)NC(=O)Nc2ccc(Br)cc2)c1 | ≥ 5 | 200 | > 25 | 20 | 10 | >120 |  | 
C=C(C)c1cccc(C(C)(C)NC(=O)Nc2cccc(Cl)c2)c1 | ≥ 5 | 380 | 0.402 | 330 | 70 | 1 |  | 
CC(=O)c1cccc(CNC(=O)Nc2ccc(Cl)cc2)c1 |  | 11000 | 7 |  | 5000 | 0.6 |  | 
NC(=O)c1cc(NC(=O)NC2(c3cccc(-c4ccccc4)c3)CC2)ccc1Cl |  | 600 | 9 | 90 | 40 | 15 |  | 
CO/N=C(\C)c1cccc(C(C)(C)NC(=O)Nc2ccc3ccccc3c2)c1 |  | 13 |  | 13 | 1.6 |  |  | 
C=C(C)c1cccc(C(C)(C)NC(=O)Nc2ccc3cccnc3c2)c1 | ≥ 5 | < 200 | 3 | 6 | 0.8 | >15 | > 120 | 5.9
C=C(C)c1cccc(C(C)(C)NC(=O)Nc2ccc(Cl)c(C(N)=O)c2)c1 | ≥ 5 | 230 | 15 | 3 | 2.3 | 65 | > 120 | 25
CC(O)c1cccc(C(C)(C)NC(=O)Nc2ccc(Cl)cc2)c1 (stereo not given) |  | 900 | 19 | 120 | 80 |  |  | 
C/C(=N\O)c1cccc(C(C)(C)NC(=O)Nc2ccc3cccnc3c2)c1 |  | 58 | 14 | 1.2 | 0.9 | 230 | > 120 | 45
C=C(C)c1cccc(C(C)(C)NC(=O)Nc2ccc3c(c2)OCCO3)c1 | ≥ 5 | 200 | 8 | 110 | 7.2 | 50 |  | 
C=C(C)c1cccc(C(C)(C)NC(=O)Nc2ccc3ccccc3n2)c1 | ≥ 5 | 3400 | 3 | 1100 | 250 | 0.9 |  | 
C=C(C)c1cccc(C(C)(C)NC(=O)Nc2ccc(Cl)c(C(=O)N(C)C)c2)c1 | ≥ 5 | 90 | 9 | 11.7 | 8 | 100 |  | 
C=C(C)c1cccc(C(C)(C)NC(=O)Nc2ccc(Cl)cc2)c1 | ≥ 5 | 180 | > 25 | 37 | 20 | >140 |  | 
CO/N=C(\C)c1cccc(C(C)(C)NC(=O)Nc2ccc(Cl)c(C(N)=O)c2)c1 |  | 200 | > 25 | 5 | 5 | >120 |  | 

Source: ChEMBL document CHEMBL2176986, “Selective and potent urea inhibitors of cryptosporidium parvum inosine 5'-monophosphate dehydrogenase” (J Med Chem, 2012)
